Key:
Type in all cases: functional
CCRF-CEM = test: Growth inhibition of human CCRF-CEM cells at 10 uM after 48 hrs by SRB assay relative to control; conditions: read-out: GI
Procedure, shortened: (§1)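 Screened at the National Cancer Institute by the standard NCI protocol using the sulforhodamine B assay, which measures cellular protein. Single dose of 10 µM. Result is percent growth inhibition; values above 100% mean cell number fell below the initial population. Values are the average of duplicates.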

HOP-62 = test: Growth inhibition of human HOP62 cells at 10 uM after 48 hrs by SRB assay relative to control; conditions: HOP-62, 48 h, read-out: GI; procedure, shortened: as §1
MDA-MB-435 = test: Growth inhibition of human MDA-MB-435 cells at 10 uM after 48 hrs by SRB assay relative to control; conditions: MDA-MB-435, 48 h, read-out: GI; procedure, shortened: as §1
SNB-75 = test: Growth inhibition of human SNB75 cells at 10 uM after 48 hrs by SRB assay relative to control; conditions: SNB-75, 48 h, read-out: GI
Procedure, shortened: (§2)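 NCI screen against its human cancer cell line panel by the standard NCI protocol, SRB protein stain. Single dose of 10 μM. Percent growth inhibition versus control; values above 100% mean the cell population fell below the starting number. Each value is the mean of duplicates.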

MCF7 = test: Growth inhibition of human MCF7 cells at 10 uM after 48 hrs by SRB assay relative to control; conditions: MCF7, 48 h, read-out: GI; procedure, shortened: as §1
K562 = test: Growth inhibition of human K562 cells at 10 uM after 48 hrs by SRB assay relative to control; conditions: K562, 48 h, read-out: GI; procedure, shortened: as §1
HCC 2998 = test: Growth inhibition of human HCC2998 cells at 10 uM after 48 hrs by SRB assay relative to control; conditions: HCC 2998, 48 h, read-out: GI; procedure, shortened: as §1
SK-MEL-28 = test: Growth inhibition of human SK-MEL-28 cells at 10 uM after 48 hrs by SRB assay relative to control; conditions: SK-MEL-28, 48 h, read-out: GI; procedure, shortened: as §1
UACC-257 = test: Growth inhibition of human UACC257 cells at 10 uM after 48 hrs by SRB assay relative to control; conditions: UACC-257, 48 h, read-out: GI; procedure, shortened: as §2
SNB-19 = test: Growth inhibition of human SNB19 cells at 10 uM after 48 hrs by SRB assay relative to control; conditions: SNB-19, 48 h, read-out: GI; procedure, shortened: as §2
NCI-H23 = test: Growth inhibition of human NCI-H23 cells at 10 uM after 48 hrs by SRB assay relative to control; conditions: NCI-H23, 48 h, read-out: GI; procedure, shortened: as §1
RPMI-8226 = test: Growth inhibition of human RPMI8226 cells at 10 uM after 48 hrs by SRB assay relative to control; conditions: RPMI-8226, 48 h, read-out: GI; procedure, shortened: as §1
IGROV-1 = test: Growth inhibition of human IGROV1 cells at 10 uM after 48 hrs by SRB assay relative to control; conditions: IGROV-1, 48 h, read-out: GI; procedure, shortened: as §1
SF-539 = test: Growth inhibition of human SF539 cells at 10 uM after 48 hrs by SRB assay relative to control; conditions: SF-539, 48 h, read-out: GI; procedure, shortened: as §1
Malme-3M = test: Growth inhibition of human MALME-3M cells at 10 uM after 48 hrs by SRB assay relative to control; conditions: read-out: GI; procedure, shortened: as §1
HT-29 = test: Growth inhibition of human HT-29 cells at 10 uM after 48 hrs by SRB assay relative to control; conditions: HT-29, 48 h, read-out: GI; procedure, shortened: as §1
SF-295 = test: Growth inhibition of human SF295 cells at 10 uM after 48 hrs by SRB assay relative to control; conditions: SF-295, 48 h, read-out: GI; procedure, shortened: as §1
HOP-92 = test: Growth inhibition of human HOP92 cells at 10 uM after 48 hrs by SRB assay relative to control; conditions: HOP-92, 48 h, read-out: GI; procedure, shortened: as §1
HCT-116 = test: Growth inhibition of human HCT116 cells at 10 uM after 48 hrs by SRB assay relative to control; conditions: HCT-116, 48 h, read-out: GI; procedure, shortened: as §1
NCI/ADR-RES = test: Growth inhibition of human NCI/ADR-RES cells at 10 uM after 48 hrs by SRB assay relative to control; conditions: read-out: GI; procedure, shortened: as §1
NCI-H322M = test: Growth inhibition of human NCI-H322M cells at 10 uM after 48 hrs by SRB assay relative to control; conditions: read-out: GI; procedure, shortened: as §1
SK-MEL-5 = test: Growth inhibition of human SK-MEL-5 cells at 10 uM after 48 hrs by SRB assay relative to control; conditions: SK-MEL-5, 48 h, read-out: GI; procedure, shortened: as §1
DU-145 = test: Growth inhibition of human DU145 cells at 10 uM after 48 hrs by SRB assay relative to control; conditions: DU-145, 48 h, read-out: GI; procedure, shortened: as §1
OVCAR-3 = test: Growth inhibition of human OVCAR3 cells at 10 uM after 48 hrs by SRB assay relative to control; conditions: OVCAR-3, 48 h, read-out: GI; procedure, shortened: as §1
SN12C = test: Growth inhibition of human SN12C cells at 10 uM after 48 hrs by SRB assay relative to control; conditions: read-out: GI; procedure, shortened: as §1
HL-60(TB) = test: Growth inhibition of human HL-60(TB) cells at 10 uM after 48 hrs by SRB assay relative to control; conditions: HL-60, 48 h, read-out: GI
Procedure, shortened: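 Run at NCI under its standard single-dose protocol against a leukemia cell panel. Cells were exposed to 10 µM; growth was read by sulforhodamine B staining of cellular protein and expressed as % growth inhibition versus untreated control. Values above 100% mean the cell population fell below the starting count (cytocidal). Each value is the average of duplicates.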

COLO 205 = test: Growth inhibition of human COLO205 cells at 10 uM after 48 hrs by SRB assay relative to control; conditions: COLO 205, 48 h, read-out: GI; procedure, shortened: as §1
Hs-578T = test: Growth inhibition of human Hs 578T cells at 10 uM after 48 hrs by SRB assay relative to control; conditions: read-out: GI; procedure, shortened: as §1
U-251 = test: Growth inhibition of human U251 cells at 10 uM after 48 hrs by SRB assay relative to control; conditions: U-251, 48 h, read-out: GI; procedure, shortened: as §2
OVCAR-4 = test: Growth inhibition of human OVCAR4 cells at 10 uM after 48 hrs by SRB assay relative to control; conditions: OVCAR-4, 48 h, read-out: GI; procedure, shortened: as §1
CAKI-1 = test: Growth inhibition of human Caki1 cells at 10 uM after 48 hrs by SRB assay relative to control; conditions: CAKI-1, 48 h, read-out: GI; procedure, shortened: as §1
UO-31 = test: Growth inhibition of human UO31 cells at 10 uM after 48 hrs by SRB assay relative to control; conditions: UO-31, 48 h, read-out: GI; procedure, shortened: as §2
UACC-62 = test: Growth inhibition of human UACC62 cells at 10 uM after 48 hrs by SRB assay relative to control; conditions: UACC-62, 48 h, read-out: GI; procedure, shortened: as §2

| Structure (SMILES) | inhibition of growth at 10 µM (CCRF-CEM) | inhibition of growth at 10 µM (HOP-62) | inhibition of growth at 10 µM (MDA-MB-435) | inhibition of growth at 10 µM (SNB-75) | inhibition of growth at 10 µM (MCF7) | inhibition of growth at 10 µM (K562) | inhibition of growth at 10 µM (HCC 2998) | inhibition of growth at 10 µM (SK-MEL-28) | inhibition of growth at 10 µM (UACC-257) | inhibition of growth at 10 µM (SNB-19) | inhibition of growth at 10 µM (NCI-H23) | inhibition of growth at 10 µM (RPMI-8226) | inhibition of growth at 10 µM (IGROV-1) | inhibition of growth at 10 µM (SF-539) | inhibition of growth at 10 µM (Malme-3M) | inhibition of growth at 10 µM (HT-29) | inhibition of growth at 10 µM (SF-295) | inhibition of growth at 10 µM (HOP-92) | inhibition of growth at 10 µM (HCT-116) | inhibition of growth at 10 µM (NCI/ADR-RES) | other results |
| --- | --- | --- | --- | --- | --- | --- | --- | --- | --- | --- | --- | --- | --- | --- | --- | --- | --- | --- | --- | --- | --- |
| COc1cccc(NC(=O)c2cccc(-c3cc(=O)c4c(O)c(OC)c(OC)cc4o3)c2)c1 | 34.7% | 37.5% | 22.6% | 1.94% | 13.2% | 16.9% | -3.54% | 14.2% | 8.74% | 16.4% | 25.4% | 53.6% | 12% | 20.7% | 12.3% | 15.6% | 17.6% | 33.6% | 30.7% | 25.8% | inhibition of growth at 10 µM (NCI-H322M): 12.9%; inhibition of growth at 10 µM (SK-MEL-5): 26.8%; inhibition of growth at 10 µM (DU-145): 19.4%; inhibition of growth at 10 µM (OVCAR-3): 10.6%; inhibition of growth at 10 µM (SN12C): 19%; inhibition of growth at 10 µM (HL-60(TB)): 17.5%; inhibition of growth at 10 µM (COLO 205): 24.3%; inhibition of growth at 10 µM (Hs-578T): 45.5%; inhibition of growth at 10 µM (U-251): 23.9%; inhibition of growth at 10 µM (OVCAR-4): 48%; inhibition of growth at 10 µM (CAKI-1): 32.4%; inhibition of growth at 10 µM (UO-31): 41.7%; inhibition of growth at 10 µM (UACC-62): 44.4% |
| COc1ccccc1NC(=O)c1cccc(-c2cc(=O)c3c(O)c(OC)c(OC)cc3o2)c1 | 39.8% | 0.21% | 2.77% | 13% | 7.54% | 22.1% | -2.45% | 5.62% | 1.19% | 6.18% | 13.9% | 45.4% | -5.97% | 6.01% | 5.55% | 10.8% | 10.8% | 15.8% | 14.5% | 19.8% | inhibition of growth at 10 µM (NCI-H322M): 1.56%; inhibition of growth at 10 µM (SK-MEL-5): 3.77%; inhibition of growth at 10 µM (DU-145): 5.49%; inhibition of growth at 10 µM (OVCAR-3): -0.89%; inhibition of growth at 10 µM (SN12C): 5.99%; inhibition of growth at 10 µM (HL-60(TB)): 9.41%; inhibition of growth at 10 µM (COLO 205): -7.01%; inhibition of growth at 10 µM (Hs-578T): 3.9%; inhibition of growth at 10 µM (U-251): -0.16%; inhibition of growth at 10 µM (OVCAR-4): 3.74%; inhibition of growth at 10 µM (CAKI-1): 6.75%; inhibition of growth at 10 µM (UO-31): 30%; inhibition of growth at 10 µM (UACC-62): 26.5% |

Source: ChEMBL document CHEMBL4325889, “Natural products hybrids: 3,5,4'-Trimethoxystilbene-5,6,7-trimethoxyflavone chimeric analogs as potential cytotoxic agents against diverse human cancer cells” (Eur J Med Chem, 2019)
